Screens as filed in PubChem.
In the library only some 3% were active in any assay of this set; here they are far more common.
5HT1E antag: antagonists of human 5-HT1E serotonin receptor; P28566; CHO 5-HT1E Ga15 NFAT-bla reporter, FRET, antagonist; inhibition, % at 6 µM; actives 0.99% (n = 65,000);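 active means inhibition above a set limit, the mean inhibition across every tested compound plus 3 SD, cut at about 29% in these data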;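 further: signal is the 460 over 535 nm emission ratio of beta-lactamase substrate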
HTR1E agonist: activates the human 5-HT1E serotonin receptor | P28566 | actives 0.69% (n = 65,000) | activation, % at 6 µM | CHO 5-HT1E Ga15 NFAT-bla reporter, FRET; 0% DMSO wells, 100% control agonist wells;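 active means activation above a set limit, the screen-wide mean activation plus 3 SD, cut at about 8.5% in these data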
S1P3 agonist: S1P3 (human) receptor agonism | actives 0.1% (n = 60,000) | AID 373 | Q99500 | activation, % at 4.5 µM | S1P3 NFAT-BLA reporter cells, FRET ratio; relative to 1 µM S1P, basal subtracted;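 active means activation above the screen-wide mean plus 3 SD, cut at about 4.5% in these data, passing the limit was not always enough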
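material = human S1P3 NFAT-BLA reporter CHO cells | schedule = 4 h compound at 37 °C, 2 h substrate at RT | measured by = fluorescent BLA substrate, ex 405 nm, em 460/535 nm ratio | controls = 1 µM S1P reference | replication = primary once, confirmation triplicate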
5HT1a antag: blocks the human serotonin 5-HT1a receptor; inhibition, % at 10 µM; CHO 5-HT1a Ga15 NFAT-bla reporter, antagonist mode; AID 612; P08908; actives 0.68% (n = 62,000);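 active means inhibition above the mean of all tested compounds plus 3 SD, cut at about 43% in these data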;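 further: receptor stimulated by 5-CT agonist at 100 nM near EC80; beta-lactamase reporter measured by ratiometric fluorescence of a cleavable substrate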
5HT1a ag: activates the human 5-HT1a serotonin receptor. activation, % at 10 µM. actives 0.56% (n = 65,000). CHO 5-HT1a Ga15 NFAT-bla reporter, FRET ratio; 0% basal, 100% maximal reference agonist;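 active means activation above the screen-wide mean activation plus 3 SD, cut at about 19% in these data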
S1P1 ag-PAM: activates or potentiates agonism at human S1P1 receptor; S1P1 CRE-bla cells, forskolin, beta-lactamase FRET, potentiator mode; S1P1 agonist co-added at EC20, 2 nM; 100% = saturating reference agonist, 0% = basal; activation, % at 9.5 µM; actives 0.57% (n = 56,000); AID 449;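 active means activation above a cutoff set at the mean activation of all tested compounds plus 3 SD, cut at about 54% in these data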;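 further: forskolin at 4 µM as EC80 and the EC20 agonist is SEW2871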
Target sequence (P21453 whole entry, looked up): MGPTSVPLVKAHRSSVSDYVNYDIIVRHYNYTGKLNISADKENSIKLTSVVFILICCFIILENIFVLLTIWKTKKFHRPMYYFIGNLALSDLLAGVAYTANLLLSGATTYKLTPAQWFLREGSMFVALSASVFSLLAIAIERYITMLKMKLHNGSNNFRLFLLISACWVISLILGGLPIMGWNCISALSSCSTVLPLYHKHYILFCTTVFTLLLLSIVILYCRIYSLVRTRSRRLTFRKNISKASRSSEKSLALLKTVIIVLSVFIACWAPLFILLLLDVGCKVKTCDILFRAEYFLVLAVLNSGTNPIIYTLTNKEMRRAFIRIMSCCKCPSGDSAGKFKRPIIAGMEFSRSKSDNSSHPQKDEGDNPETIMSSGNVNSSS
Each line names hits and unclear results; the compound was inactive in the other large screens.

CCOC(=O)CSc1nnc(CNC(=O)c2ccc(S(=O)(=O)N3CCCCC3)cc2)n1C	none
COc1ccc(CNC(=O)CCc2nc(-c3ccccc3F)no2)c(OC)c1	none
CCN(CC)c1ccc(-c2nn3c(-c4n[nH]c5c4CCC5)nnc3s2)cc1	5HT1E antag 70.2, 5HT1a antag 56.1
O=S(=O)(C/C(=C/CO)S(=O)(=O)c1ccccc1)c1ccccc1	5HT1E antag 106, 5HT1a antag 92, S1P1 ag-PAM 82
Cn1c(COc2ccccc2)nnc1SCCC(=O)Nc1ccccc1	none
COC(=O)c1ccc(CC(=O)c2ccc(O)cc2O)o1	none
CC(C)CCNC(=O)C1CCN(C(=O)N(C)C)CC1	none
O=C(NCCc1c[nH]c2ccccc12)C(F)(F)C(F)F	HTR1E agonist 26
CC1CCCCN1C(=O)Cn1c(=O)n(CCC(=O)NCc2ccco2)c(=O)c2sccc21 (configuration not stated)	none
CC(=O)C(C(C)=O)C(NC(=O)c1cccnc1)(C(F)(F)F)C(F)(F)F	none
CCCCP(=O)(CCCC)c1ccccc1C(=O)O	5HT1a ag 252
CCc1ccc(NC(=O)Cn2c(SC)nc3ccccc32)cc1	HTR1E agonist 54
CCOC(=O)N1CCC(Nc2c(N3CCN(c4cc(Cl)ccc4C)CC3)c(=O)c2=O)CC1	5HT1a ag 64.5
NC(=O)c1ccc(C2SCC(=O)N2Cc2ccccc2)cc1 (configuration not stated)	none
COc1ccccc1-c1nnc2sc(-c3cnccn3)nn12	none
CCOc1ccc(-c2nc(CSCC(=O)N3CCN(c4cccc(OC)c4)CC3)c(C)o2)cc1	S1P1 ag-PAM 69
CC(C)Oc1cccc(C(=O)Nc2ccccc2N2CCOCC2)c1	5HT1E antag 32
Cc1ccc2[nH]c3c(N4CCCCCC4)ncnc3c2c1	5HT1E antag 31.9, S1P1 ag-PAM 96.9 (no result: 5HT1a antag)
CCOc1cc(C2c3c(oc4cc(C)c(Cl)cc4c3=O)C(=O)N2Cc2ccco2)ccc1O (configuration not stated)	HTR1E agonist 9.8
COc1cccc2c(=O)c(C/C=C(/C)Cl)c(C)[nH]c12	none (no result: S1P1 ag-PAM)
COCCn1c(=O)[nH]c2cc(C(=O)NCCCN3CCN(c4ccc(F)cc4)CC3)ccc2c1=O	none (no result: S1P3 agonist, S1P1 ag-PAM)
Cc1ccc(Cl)cc1N1CCN(C(=O)C2CCN(c3nnc(-n4cccc4)s3)CC2)CC1	S1P1 ag-PAM 87
CCOC(=O)c1cnc(-n2nc(C)cc2C)nc1NCc1ccc2c(c1)OCO2	5HT1a antag 43
CCCCNC(=O)c1ccccc1C(=O)NCCCC	none (no result: S1P1 ag-PAM)
O=c1[nH]ncn2cccc12	none
O=C1CC(Sc2nnnn2C2CCCCC2)C(=O)N1c1ccccc1 (configuration not stated)	5HT1a antag 44
COc1c(C)cc(Br)cc1C(=O)Nc1cccc(-c2nc3ncccc3o2)c1	5HT1a ag 66
COc1ccc(OC)c(NC(=O)CN(c2ccc(C)cc2)S(=O)(=O)c2c(C)noc2C)c1	none
CCN(Cc1ccccc1)C(=O)Cn1c(=O)n(CC(=O)NCc2ccco2)c(=O)c2sccc21	none
COc1ccc(OC)c(NC(=O)CSc2nnnn2-c2ccc3c(c2)OCO3)c1	5HT1a antag 44.4
O=S(=O)(c1cccs1)N1CCCc2ccccc21	none (no result: S1P1 ag-PAM)
CSc1nc2[nH]c3c(c2c2nnnn12)CCCC3	5HT1E antag 36 (no result: 5HT1a antag)
CCCN1CCN(CCCNC(=O)Cn2cc3c(n2)CCCC3)CC1	none
CN(C)S(=O)(=O)N1CCC(c2ccc(F)cc2)C(COc2ccc3c(c2)OCO3)C1 (configuration not stated)	5HT1a antag 47
O=C(O)C1CCCN1S(=O)(=O)c1ccc2ccccc2c1 (configuration not stated)	none (no result: S1P3 agonist, S1P1 ag-PAM)
O=C(CCNS(=O)(=O)c1ccccc1F)NCc1ccc2c(c1)OCO2	none
CCOC(=O)c1[nH]c2ccc(OC)cc2c1NC(=O)CN1CCN(c2ccccn2)CC1	5HT1a ag 28.6 (no result: 5HT1a antag)
COCCn1c(C)cc(C(=O)COC(=O)CCN2C(=O)c3ccccc3C2=O)c1C	none
CCCCOC(=O)C1=C(C)NC2=C(C(=O)CCC2)C1c1cc(OC)ccc1OC (configuration not stated)	none
CCOc1ccc(-c2n[nH]c(C)c2Oc2ccc(OC)cc2)c(O)c1	none
c1ccc2c(N3CCCC3)nc(-c3ccncc3)nc2c1	none
Cc1nc(N2CCN(C(=O)c3ccc(Cl)cc3)CC2)c(C#N)c2c1COC(C)(C)C2	none (no result: 5HT1a antag)
Cc1csc2nc(CNC(=O)c3ccco3)cn12	HTR1E agonist 11.1
COc1ccccc1-n1cnnc1SCC(=O)c1ccc[nH]1	none
CCOCCCNC(=O)Cn1cc2c(n1)CCCC2	5HT1a ag 36.3
N#CC(c1nc2ccccc2nc1N1CCCCC1)S(=O)(=O)c1ccc(Cl)cc1 (configuration not stated)	HTR1E agonist 12
O=C(Nc1cccc(-c2nc3ccccc3[nH]2)c1)c1cccc(NC(=O)c2ccco2)c1	5HT1E antag 43
CN1CCN(C(=O)CSc2nc(-c3cccs3)cc(-c3cccs3)c2C#N)CC1	S1P1 ag-PAM 67
Cc1ccc2[nH]c(=O)c(N3CCOCC3)c(-c3ccccc3)c2c1	5HT1a antag 52.0 (no result: S1P1 ag-PAM)
O=C(Nc1ccc(N2CCOCC2)c(Cl)c1)c1cccc(F)c1	S1P1 ag-PAM 88
Cc1ccc(-c2noc(CCC(=O)NCCN3CCN(Cc4ccccc4)CC3)n2)cc1	none
CCC(NS(=O)(=O)c1ccc(C)cc1)C(=O)Nc1ccc(NC(C)=O)cc1 (configuration not stated)	none
O=C1CCC(C(=O)O)(c2ccccc2)C1 (configuration not stated)	none
CCOC(=O)c1[nH]c(C)c(C(=O)N2CCN(C(=O)OCC)CC2)c1CC	none
O=C1N(CN2CCN(c3cccc(Cl)c3)CC2)c2ccccc2C12OCCCO2	HTR1E agonist 24
O=C(Nc1ccon1)c1csc2ccccc12	none
CCN(CC)c1nc(N2CCOCC2)c(C#N)c2c1CN(C)CC2	HTR1E agonist 52 (no result: 5HT1a antag)
CC1Oc2ccccc2N(CC(=O)N2CCc3ccccc32)C1=O (configuration not stated)	none
O=C(O)c1ccccc1C(=O)N1CC=C(c2ccccc2)CC1	HTR1E agonist 12
CCN(Cc1ccccc1)C(c1cccc(C#N)c1)c1nnnn1C(C)(C)C (configuration not stated)	5HT1a antag 44
CCC(=O)N1CCc2cc(S(=O)(=O)N3CCN(C(=O)c4ccco4)CC3)ccc21	none (no result: S1P3 agonist, S1P1 ag-PAM)
Cc1ccc(NC(=O)COC(=O)c2ccc3c(c2)NC(=O)C2CCCN32)cc1C (configuration not stated)	none
CCCc1cc(C(N)=O)c(NC(=O)c2cc(C)on2)s1	none
O=C(COC(=O)c1ccccc1S(=O)(=O)N1CCCCC1)NCC(F)(F)F	5HT1E antag 29
O=c1cc(-c2c(F)c(F)c(F)c(F)c2F)oc2c(F)c(F)c(F)c(F)c12	5HT1E antag 102.4, 5HT1a antag 99.2 (no result: S1P3 agonist, S1P1 ag-PAM)
Cc1cc(NC(=O)CSc2ccc(-c3nc4cc(C)c(C)cc4[nH]3)cn2)no1	5HT1E antag 31 (no result: S1P3 agonist, S1P1 ag-PAM)
CC(=O)NC(Cc1ccc(F)cc1)C(=O)N1CCN(C(=O)NCc2ccccc2)CC1 (configuration not stated)	none
CC1(C)CC(=O)C(C=NCCCn2ccnc2)=C(O)C1	none
